According to paper PMC5888399 (The FASEB Journal, 2017):
Read-outs that look alike come from different tables or passages of the source. Marks after values point to notes of the source that are not given here.

What was measured:
[1] = test system: young mdx mice; conditions: short term (2 wk) treatment; cited from earlier work
[2] = test system: exercised mdx mice; assay: Forelimb grip strength; format: in vivo, mouse; conditions: for Percentage change in normalized forelimb grip strength: vs mdx vehicle
How it was run: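 Mice were treadmill-exercised to unmask the phenotype. Forelimb grip force was measured weekly with a grip strength meter, at least 48 h after the last treadmill session: at UNIBA in phase 1 (4 wk), and at UNIBA and AGA in phase 2 (12 wk). Values were normalized to body weight. Outputs were percentage change vs WT or mdx vehicle and recovery score relative to the WT–mdx difference.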

[3] = test system: exercised mdx mice; assay: Hindlimb grip strength; format: in vivo, mouse; conditions: 12 wk, AGA
How it was run: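 In the 12-wk phase 2 study at AGA, treadmill-exercised mice had hindlimb grip force measured weekly with a grip strength meter, at least 48 h after the last treadmill session. Dosing was via drinking water at 10 or 50 mg/kg per day, with spring water as vehicle.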

[4] = test system: DIA muscle of mdx mice; format: in vivo, mouse
[5] = test system: EDL muscle of mdx mice; format: in vivo, mouse; conditions: for % change EDL twitch force: vs mdx vehicle
[6] = test system: mdx EDL muscle fibers; format: in vivo, mouse; conditions: 4 wk
[7] = test system: FDB muscle fibers of mdx mice; assay: Fura-2 microfluorescence, resting cytosolic Ca2+ in isolated FDB myofibers; format: in vivo, mouse; conditions: 4 wk
How it was run: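 FDB muscles were dissected after 4 wk of drinking-water dosing. Myofibers were isolated enzymatically in Ringer's with 0.8–1 mg/ml collagenase type XI-S for 45 min at 37°C, under constant agitation and O2 flux. Resting cytosolic Ca2+ was then measured by fura-2 microfluorescence (UNIBA).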

[8] = test system: Ca2+-dependent calpains; assay: Calpain activity in DIA muscle lysates; format: in vivo, mouse; conditions: treated groups, 4 wk, not significant
[9] = test system: DIA and GC muscles of mdx mice; assay: Histologic evaluation; format: in vivo, mouse; conditions: for Change in % damaged, total damaged gastrocnemius (%) / CNFs in DIA / Change in % damaged, total damaged DIA (%): 12 wk; for Change in % damaged, total damaged gastrocnemius (%) / Change in % damaged, total damaged DIA (%): vs mdx vehicle; for CNFs in DIA: vehicle 72.3 ± 1.6
How it was run: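 Diaphragm and left gastrocnemius were frozen in isopentane cooled in N2 (AGA) or paraffin-fixed (UNIBA). Sections of 6–10 μm were H&E-stained. Scored items: inflammation, degeneration, regeneration, centronucleated and normal fibers, and total damaged area. Five random images were taken per section, with blinded analysis on at least 6 animals per group.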

[10] = test system: creatine kinase (CK); assay: CK serum levels; format: in vivo, mouse
How it was run: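 Serum was taken from blood drawn by cardiac puncture. CK was measured spectrophotometrically with a diagnostic kit. Mice received drinking-water dosing of 10 or 50 mg/kg per day, with spring water as vehicle.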

[11] = test system: RyR1, FKB1α, UTRN, MIOG, FSTN, BNIP3, TGF-β, CYBB; assay: Real-time PCR gene expression in GC muscle; format: in vivo, mouse
How it was run: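 Total RNA was extracted from gastrocnemius (UNIBA) and reverse-transcribed at 25°C for 10 min, 42°C for 50 min and 70°C for 15 min. TaqMan real-time PCR used 8 ng cDNA per reaction, singleplex, in triplicate. Targets were RyR1, FKBP1α, utrophin, myogenin, follistatin, BNIP3, TGF-β and CYBB, normalized to GAPDH.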

[12] = S48168 plasma and GC muscle levels; format: in vivo, mouse; conditions: for Skeletal muscle (GC) concentration (mean) / Plasma concentration (mean): AGA; for Plasma concentration (mean): 20–30 min after drinking water withdrawn; for concentration at 2 h: mdx, mouse, oral, UNIBA
How it was run: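 Drug levels in plasma and gastrocnemius were measured by LC-MS/MS (ESI+, PFP column) after protein precipitation on phospholipid-removal plates, with a stable-isotope-labelled internal standard. In phase 2, blood was collected 20–30 min (AGA) or 2 h (UNIBA) after drinking water was withdrawn, following 12 wk of dosing at 10 or 50 mg/kg per day.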

[13] = Body weight, organ and muscle mass; format: in vivo, mouse
How it was run: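 mdx and WT mice given test compound in spring water (vehicle) ad libitum, targeting 10 or 50 mg/kg per day. Dose was calculated from weekly water volume per cage divided by animals and normalized to mean body weight. Body weight was tracked over 4 or 12 wk of treatment. Data are means ± sem. WT vs mdx vehicle was compared by unpaired t test; doses vs mdx vehicle by 1-way ANOVA with Dunnett's test.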

[14] = test system: PKA-phosphorylated RyR channels in SR vesicles from either cardiac or skeletal muscles; assay: Calstabin rebinding to RyR channels in SR vesicles; format: binding; conditions: data not shown
[15] = Oral bioavailability; format: in vivo; conditions: data not shown
[16] = 50 mg/kg per day, 4 wk, not significant

COc1ccc2c(c1)CN(C)CCS2 [S107]
Muscle function in young mdx mice [1]: improved muscle function

COc1ccc2c(c1)CN(Cc1ccc(C(=O)O)cc1)CCS2 [S48168/ARM210]
Normalized forelimb grip strength vs mdx vehicle ([2]; 10 mg/kg per day, 12 wk, AGA): no statistically significant effect
Recovery score, normalized forelimb force ([2]; 10 mg/kg, week 12, UNIBA): 35%
Normalized forelimb force ([2]; 10 mg/kg, week 12, UNIBA, vehicle 4.06 ± 0.20): 5 ± 0.23 KGF/kg
Percentage change in normalized forelimb grip strength ([2]; 10 mg/kg/d, 12 wk, AGA): +3%
Normalized forelimb grip strength ([2]; 50 mg/kg per day, 12 wk, AGA, vehicle 3.62 ± 0.14): 3.99 ± 0.15 KGF/kg
Recovery score, absolute forelimb strength ([2]; 50 mg/kg per day, W4, phase 1 UNIBA): 70%
Recovery score, normalized forelimb force ([2]; 50 mg/kg, week 12, UNIBA): 12%
Percentage change in normalized forelimb grip strength ([2]; 50 mg/kg/d, 12 wk, AGA): +10** %
Percentage change in normalized forelimb grip strength ([2]; 50 mg/kg/d, 12 wk, UNIBA): +8%
Normalized hindlimb grip strength ([3]; 50 mg/kg per day): statistically significant ameliorative effect
Absolute hindlimb grip strength vs mdx vehicle ([3]; treatment groups): no differences
% change DIA twitch force ([4]; 10 mg/kg per day, 12 wk, UNIBA, vs mdx vehicle): +2%
DIA specific tetanic force vs mdx vehicle ([4]; 50 mg/kg per day, 4 wk): significantly higher
DIA force–frequency relationship vs mdx vehicle ([4]; 50 mg/kg per day, 4 wk, 120 and 140 Hz): significantly higher values
DIA fatigue and recovery from fatigue ([4]; any dose level, 4 wk): no effect
% change EDL twitch force ([5]; 10 mg/kg per day, 12 wk, AGA): −2%
% change EDL twitch force ([5]; 10 mg/kg per day, 12 wk, UNIBA): −1%
% change EDL twitch force ([5]; 50 mg/kg per day, 12 wk, AGA): +6%
EDL stiffness ([5]; 50 mg/kg per day, 12 wk, UNIBA): slight but not significant amelioration
EDL fatigue-related decline in force and recovery from fatigue vs mdx vehicle ([5]; 12 wk, data not shown): no differences
EDL muscle-contraction kinetics (time to peak, half relaxation time) ([5]; 12 wk, data not shown): no effect
EDL muscle force (twitch and specific tetanic) ([5]; both doses, 4 wk): no effect
Force decrease in EDL muscle from eccentric contraction ([5]; either dose, 12 wk, UNIBA): No protective effect
Mechanical threshold: potential for fiber contraction, rheobase voltage ([6]; 50 mg/kg per day, all durations of depolarizing pulses): significant shift in the potential for fiber contraction toward WT values
Mechanical threshold: rheobase voltage ([6]; printed 50 mg/kg per day): slight but nonsignificant effect
Level of cytosolic Ca2+ vs mdx vehicle ([7]; 10 mg/kg per day): no difference
Reduction in cytosolic Ca2+ vs mdx vehicle myofibers ([7]; 50 mg/kg per day): 25%
Calpain activity in DIA [8]: trend toward a reduction
Change in % damaged, total damaged gastrocnemius (%) ([9]; 10 mg/kg per day, AGA): 1%
CNFs in DIA ([9]; 10 mg/kg, UNIBA): 62.4 ± 2.9%
Percentage of regenerating area in GC ([9]; 50 mg/kg per day, 4 wk): significant increases
Percentage of regeneration in DIA [9, 16]: increase in the percentage of regeneration
Percentage of total damage in DIA [9, 16]: reduction in the percentage of total damage
Percentage of total damage in GC ([9]; 50 mg/kg per day, 4 wk, significant): decreases
Change in % damaged, total damaged DIA (%) ([9]; 50 mg/kg per day, AGA): −10* %
Change in % damaged, total damaged gastrocnemius (%) ([9]; 50 mg/kg per day, AGA): 5%
Change in % damaged, total damaged DIA (%) ([9]; 50 mg/kg per day, UNIBA): −19%
CNFs in DIA ([9]; 50 mg/kg, UNIBA): 53.3 ± 2.5%
Number of CNF vs normal fibers in DIA or GC ([9]; either dose, 4 wk): No marked differences
CK level ([10]; 12 wk, UNIBA and AGA): no significant changes
Serum level of CK vs mdx vehicle ([10]; either dosage, 4 wk): No significant change
BNIP3 gene expression level vs mdx vehicle ([11]; 50 mg/kg per day, 4 wk): trend toward an increase
Gene expression of RyR1 compared with WT mice ([11]; 50 mg/kg per day, 4 wk): significant increase
Expression of RyR1, FKB1α, UTRN, MIOG, FSTN, TGF-β, or CYBB vs mdx vehicle ([11]; 10 or 50 mg/kg per day, 4 wk): No significant changes
Expression level of RyR1, calstabin, or BNIP3 ([11]; any dose, 12 wk): No significant changes
Skeletal muscle (GC) concentration (mean) ([12]; 10 mg/kg, 12 wk treatment): 0.552 µg/g
Plasma concentration (mean) ([12]; 10 mg/kg, 12 wk treatment): 6125 ng/mL
Skeletal muscle (GC) concentration (mean) ([12]; 50 mg/kg, 12 wk treatment): 1.716 µg/g
Plasma concentration (mean) ([12]; 50 mg/kg, 12 wk treatment): 18775 ng/mL
concentration at 2 h ([12]; gastrocnemius (GC) skeletal muscle, 10 mg/kg, Skeletal muscle (GC) concentration (mean), 4 wk treatment): 151 ng/g
concentration at 2 h ([12]; gastrocnemius (GC) skeletal muscle, 10 mg/kg, Skeletal muscle (GC) concentration (mean), 12 wk treatment): 123 ng/g
concentration at 2 h ([12]; gastrocnemius (GC) skeletal muscle, 50 mg/kg, Skeletal muscle (GC) concentration (mean), 4 wk treatment): 512 ng/g
concentration at 2 h ([12]; gastrocnemius (GC) skeletal muscle, 50 mg/kg, Skeletal muscle (GC) concentration (mean), 12 wk treatment): 1160 ng/g
concentration at 2 h ([12]; plasma, 10 mg/kg, Plasma concentration (mean), 10 mg/kg, 4 wk treatment, about 2 h after drinking water withdrawn): 881 ng/mL
concentration at 2 h ([12]; plasma, 50 mg/kg, Plasma concentration (mean), 50 mg/kg, 4 wk treatment, about 2 h after drinking water withdrawn): 3020 ng/mL
Heart mass normalized to body weight vs mdx vehicle ([13]; 10 mg/kg per day, 4 wk): lower normalized mean value
Quadriceps mass, absolute and normalized ([13]; 10 mg/kg per day, 12 wk, UNIBA): significant increase
Liver mass normalized to body weight ([13]; 50 mg/kg per day, 12 wk, UNIBA, n = 8): 56.39 ± 2.61 g/g × 1000
Mass of various skeletal muscles ([13]; 4 wk): no drug effect
Body weight vs mdx vehicle ([13]; 10 or 50 mg/kg per day, 4 wk, phase 1): no changes in body weight
Body weight vs mdx vehicle ([13]; 12 wk, UNIBA and AGA, any time point): no changes in body weight
Calstabin binding to PKA-phosphorylated RyR channels [14]: effectively re-establish calstabin binding
Oral bioavailability [15]: good oral bioavailability
